# In paper PMC3698760 (Journal of the American Heart Association: Cardiovascular …, 2013):
# Legend:
# ABCA1 = ABCA1 (Homo sapiens, UniProt O95477); assay: Cholesterol efflux in CHO-ldlA7 cells transfected with human ABCA1 cDNA; assay type: cell-based; settings: 20 μg/mL, 4 hours, n=6
# Outline: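 CHO-ldlA7 cells seeded at 80–90% confluence were transiently transfected (Lipofectamine 2000) with human ABCA1 cDNA in pcDNA3.1 or with empty vector (mock). Cells were labelled with ³H-cholesterol in serum-free medium with 0.2% BSA. Efflux over 4 h was measured with or without 20 μg/mL human apoA-I or test peptide; n=6.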
# [1] = system: mouse peritoneal macrophages; assay: Cellular cholesterol efflux in mouse peritoneal macrophages; assay type: cell-based; settings: 20 μg/mL, 4 hours, n=4 to 5
# Outline: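 Peritoneal macrophages taken from mice injected i.p. with 2 mL 2.9% thioglycollate 90 h earlier, and selected as cells adherent after 2 h. Cells were labelled with ³H-cholesterol and kept in serum-free medium with 0.2% BSA. Efflux to 20 μg/mL acceptor was measured over 4 h.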
# [2] = system: human monocyte‐derived macrophages; assay: Cellular cholesterol efflux in human monocyte-derived macrophages; assay type: cell-based; settings: 20 μg/mL, 4 hours, n=4 to 5
# Outline: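 Human peripheral blood monocyte-derived macrophages isolated by Lymphoprep gradient. Cells were radiolabelled with ³H-cholesterol and kept in serum-free medium containing 0.2% BSA. Efflux to 20 μg/mL acceptor (apoA-I or test peptide) or no acceptor was measured over 4 h.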
# [3] = system: apoE−/− mice fed a high‐fat diet; assay: Aortic atherosclerotic lesion formation, 16-week treatment; assay type: in vivo; settings: high-dose 50 mg/kg i.p. 3 times per week, 16 weeks; Oil Red O; mean±SD; P<0.01 vs scrambled
# Outline: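 Male apoE−/− mice, bought at six weeks, fed a high-fat diet (0.5% cholesterol, 10% fat) and dosed i.p. 3 times per week for 16 weeks: test peptide at 10 or 50 mg/kg per day, or scrambled peptide. Whole aortas were then stained with Oil Red O. Lesion area was scored by image analysis as percentage of aorta from ascending aorta to abdominal bifurcation.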
# human erythrocytes = assay: Hemolysis assay; assay type: cell-based; settings: 1% human erythrocytes in PBS, 10 minutes at 37°C; up to 1.0 mg/mL; OD 540 nm
# Outline: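 Erythrocytes from EDTA blood of 4 human donors, washed 3 times in PBS to remove plasma and buffy coat. A 1% suspension in PBS was incubated with or without test peptide for 10 min at 37°C. Hemoglobin in the supernatant was read at 540 nm and expressed as percentage of Triton X-100 lysis; mean±SD.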
# Sequence of ABCA1 (O95477 whole entry): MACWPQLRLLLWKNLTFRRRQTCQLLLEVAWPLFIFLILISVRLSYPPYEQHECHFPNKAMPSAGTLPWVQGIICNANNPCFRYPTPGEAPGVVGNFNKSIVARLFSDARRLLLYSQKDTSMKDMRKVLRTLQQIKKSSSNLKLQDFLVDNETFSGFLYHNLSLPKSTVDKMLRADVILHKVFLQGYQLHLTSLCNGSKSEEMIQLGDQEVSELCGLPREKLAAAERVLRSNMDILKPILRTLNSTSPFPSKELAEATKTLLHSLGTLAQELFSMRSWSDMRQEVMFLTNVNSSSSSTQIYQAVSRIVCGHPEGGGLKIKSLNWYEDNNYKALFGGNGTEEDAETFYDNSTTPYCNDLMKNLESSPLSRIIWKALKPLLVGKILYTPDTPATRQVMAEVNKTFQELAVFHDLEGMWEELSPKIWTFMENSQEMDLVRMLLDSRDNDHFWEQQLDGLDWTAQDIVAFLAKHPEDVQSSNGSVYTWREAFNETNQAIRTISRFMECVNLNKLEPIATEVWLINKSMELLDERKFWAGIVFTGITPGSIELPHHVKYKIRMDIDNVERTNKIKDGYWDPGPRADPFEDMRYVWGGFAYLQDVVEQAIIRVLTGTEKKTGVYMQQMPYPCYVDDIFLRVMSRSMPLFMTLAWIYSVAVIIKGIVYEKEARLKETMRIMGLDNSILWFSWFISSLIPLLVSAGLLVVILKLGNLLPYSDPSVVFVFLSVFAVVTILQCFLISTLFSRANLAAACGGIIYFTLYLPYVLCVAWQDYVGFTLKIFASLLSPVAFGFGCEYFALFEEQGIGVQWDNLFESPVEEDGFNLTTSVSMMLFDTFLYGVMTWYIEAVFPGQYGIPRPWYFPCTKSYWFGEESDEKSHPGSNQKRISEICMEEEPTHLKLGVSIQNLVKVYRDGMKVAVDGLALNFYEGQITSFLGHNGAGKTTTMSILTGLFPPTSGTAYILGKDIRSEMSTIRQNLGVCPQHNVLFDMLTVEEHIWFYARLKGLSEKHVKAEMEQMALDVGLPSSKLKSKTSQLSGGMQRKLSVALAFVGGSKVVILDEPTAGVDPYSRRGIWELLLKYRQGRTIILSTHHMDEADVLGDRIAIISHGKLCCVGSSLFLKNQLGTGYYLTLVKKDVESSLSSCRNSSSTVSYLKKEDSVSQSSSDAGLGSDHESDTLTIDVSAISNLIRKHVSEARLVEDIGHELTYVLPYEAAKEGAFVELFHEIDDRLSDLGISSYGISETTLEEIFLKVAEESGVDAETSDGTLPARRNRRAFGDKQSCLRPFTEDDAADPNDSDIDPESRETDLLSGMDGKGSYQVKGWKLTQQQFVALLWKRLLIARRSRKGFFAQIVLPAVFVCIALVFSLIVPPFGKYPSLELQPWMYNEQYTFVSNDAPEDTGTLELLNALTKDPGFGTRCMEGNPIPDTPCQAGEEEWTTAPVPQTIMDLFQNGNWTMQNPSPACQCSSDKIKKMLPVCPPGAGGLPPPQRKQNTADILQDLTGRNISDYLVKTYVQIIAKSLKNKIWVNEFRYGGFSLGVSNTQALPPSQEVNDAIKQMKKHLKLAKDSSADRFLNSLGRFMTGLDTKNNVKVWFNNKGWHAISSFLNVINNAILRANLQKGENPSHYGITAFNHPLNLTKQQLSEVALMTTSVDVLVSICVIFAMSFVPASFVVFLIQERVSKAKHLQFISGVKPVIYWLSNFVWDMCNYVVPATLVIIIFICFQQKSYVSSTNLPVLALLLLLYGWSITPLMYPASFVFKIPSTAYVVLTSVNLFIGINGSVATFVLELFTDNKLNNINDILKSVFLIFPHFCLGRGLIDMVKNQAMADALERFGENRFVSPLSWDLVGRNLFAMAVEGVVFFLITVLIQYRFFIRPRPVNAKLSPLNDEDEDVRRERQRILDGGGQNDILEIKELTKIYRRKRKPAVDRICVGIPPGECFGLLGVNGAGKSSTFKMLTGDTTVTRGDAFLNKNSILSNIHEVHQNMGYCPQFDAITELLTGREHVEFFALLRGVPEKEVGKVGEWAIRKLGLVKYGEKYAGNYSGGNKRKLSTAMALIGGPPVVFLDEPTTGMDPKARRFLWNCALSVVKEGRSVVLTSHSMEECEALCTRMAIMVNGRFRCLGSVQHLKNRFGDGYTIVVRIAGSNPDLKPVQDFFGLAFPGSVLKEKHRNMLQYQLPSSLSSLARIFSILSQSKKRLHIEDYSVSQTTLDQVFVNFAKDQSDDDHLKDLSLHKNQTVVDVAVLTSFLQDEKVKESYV
substance,measurement,setting,value
H-ALEHLFTLYEKALKALEDLLKKLL-OH [FAMP5],cholesterol efflux after transient transfection with ABCA1 cDNA vs mock,ABCA1,significantly upregulated
same,cholesterol efflux,[1],induced cholesterol efflux significantly more than human apoA‐I
same,cholesterol efflux,[2],induced cholesterol efflux significantly more than human apoA‐I
same,relative surface area of aortic plaque lesions,[3],16.2±5.0%
same,red cell hemolysis (percentage of the Triton X‐100 lysis),human erythrocytes,only limited effects
